Test [1] has as its system A549. Nature of the test: Inhibition of TNF-alpha-stimulated ICAM1 expression in human A549 cells. Format: functional, cell-based. The method, boiled down:
(§1)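 A549 human lung carcinoma cells grown in RPMI 1640 with heat-inactivated 10% FBS, penicillin G and streptomycin. ICAM-1 induced with recombinant IL-1α or TNF-α. Cell-surface ICAM-1 detected with mouse anti-human ICAM-1 antibody C167 and peroxidase-conjugated goat anti-mouse IgG. Viability checked in parallel by MTT assay.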

In the next test the test system is HepG2. Briefly: Growth inhibition of HepG2 cells. Type of test: functional, cell-based. Conditions: Homo sapiens. An outline of the steps:
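HepG2 cells kept in D-MEM with 10% FBS and 80 µg/mL kanamycin. Growth inhibition measured, IC50 taken as the concentration giving 50% growth inhibition, reported in µg/mL.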

A further test deals with WI-38 VA13. Nature of the test: Growth inhibition of VA13 cells. Type of test: functional, cell-based. Conditions: Homo sapiens. The method, boiled down: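 VA-13 malignant lung tumor cells kept in RITC 80-7 medium with 10% FBS and 80 µg/mL kanamycin. Growth inhibition measured, IC50 taken as the concentration giving 50% growth inhibition, reported in µg/mL.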
The test system of test [2] is A549. Briefly: Inhibition of IL-1-alpha-stimulated ICAM1 expression in human A549 cells. Format: functional, cell-based. An outline of the steps:
as §1

In a further test the test system is WI-38. Briefly: Growth inhibition of WI38 cells. Type of test: functional, cell-based. Conditions: Homo sapiens.
Test [3] deals with MDR. Nature of the test: Effect on calcein accumulation in MDR 2780AD cells at 2.5 ug/mL relative to control. Type of test: functional, Homo sapiens. The method, boiled down:
(§2)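 Multidrug-resistant human ovarian cancer 2780AD (AD10) cells grown in RPMI-1640 with 10% FBS and 80 µg/mL kanamycin. Cells are exposed to test agent at 0.25, 2.5 and 25 µg/mL. Calcein formed from calcein AM by endogenous esterase is read as fluorescence per well, mean of triplicates. Results are given as % of untreated control, or relative to verapamil at the same concentration.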

For test [4], the system named is MDR. Briefly: Effect on calcein accumulation in MDR 2780AD cells at 0.25 ug/mL relative to control. Format: functional, Homo sapiens. An outline of the steps: as §2
Test [5] concerns MDR. Briefly: Effect on calcein accumulation in MDR 2780AD cells at 25 ug/mL relative to control. Type of test: functional, Homo sapiens. The method, boiled down: as §2
Test [6] concerns MDR. Briefly: Effect on calcein accumulation in MDR 2780AD cells at 0.25 ug/mL relative to verapamil. Type of test: functional, Homo sapiens. An outline of the steps: as §2
In test [7] the test system is MDR. Nature of the test: Effect on calcein accumulation in MDR 2780AD cells at 25 ug/mL relative to verapamil. Format: functional, Homo sapiens. The method, boiled down:
as §2

Test [8] has as its system MDR. Briefly: Effect on calcein accumulation in MDR 2780AD cells at 2.5 ug/mL relative to verapamil. Format: functional, Homo sapiens. An outline of the steps: as §2

Usually IC50 stands for the concentration that inhibits the measured activity by half.

Converted amounts (≈) assume the structure as drawn.

Turning to `O=C1CCCC2=C1[C@H](O)C[C@H](CCCCCCCCCCCCc1ccc3c(c1)OCO3)O2`, the IC50 is 48.8 µg/mL (≈ 107 µM) in the test with A549 [1]; 18.2 µg/mL (≈ 39.9 µM) in the test on HepG2; more than 20 µg/mL in the test with WI-38 VA13; 65.2 µg/mL (≈ 143 µM) in the test with A549 [2]; more than 20 µg/mL in the test on WI-38.
On to `O=C(CCCCCCCCCCCCCCc1ccc2c(c1)OCO2)C1=C(O)CCC(O)C1=O` (stereo not given) [SURINONE A], for which the IC50 with A549 [1] worked out at 33.5 µg/mL (≈ 70.9 µM); with HepG2, 7.4 µg/mL (≈ 15.7 µM); with WI-38 VA13, 4.4 µg/mL (≈ 9.31 µM); in the test with A549 [2], 51.4 µg/mL (≈ 109 µM); in the test on WI-38 it was 8.6 µg/mL (≈ 18.2 µM).
On to `COc1ccc(CCN(C)CCCC(C#N)(c2ccc(OC)c(OC)c2)C(C)C)cc1OC` (stereo not given), for which the Activity with MDR [3] is given as 114%; in the test on MDR [4], 114%; in the test on MDR [5], 138%.
On to `CC1(C)C[C@H](O)C[C@@]2(C)OC(=O)C=C12` [LOLIOLIDE], for which the IC50 in the test with HepG2, in the test on WI-38 VA13 and in the test with WI-38 was more than 20 µg/mL in each case.
Take `COc1cc(/C=C/C(=O)NCCc2ccc(O)c(OC)c2)ccc1O`: the IC50 in the test with HepG2, with WI-38 VA13 and in the test on WI-38 was more than 20 µg/mL throughout.
Consider `CC(=O)O[C@H]1C(=O)[C@@]2(C)[C@H]([C@H](OC(=O)c3ccccc3)[C@]3(O)C[C@H](OC(=O)[C@H](O)[C@@H](NC(=O)c4ccccc4)c4ccccc4)C(C)=C1C3(C)C)[C@]1(OC(C)=O)CO[C@@H]1C[C@@H]2O` [PACLITAXEL], for which the results for the IC50 in the test on HepG2 and in the test on WI-38 were 0.69 µg/mL (≈ 0.808 µM) and 0.05 µg/mL (≈ 0.0586 µM), respectively.
Take `O=C(CCCCCCCCCCCCc1ccc2c(c1)OCO2)C1=C(O)CCC(O)C1=O` (stereo not given): the figures for the IC50 in the test with A549 [1] and with A549 [2] were 27.2 µg/mL (≈ 61.2 µM) and 43.3 µg/mL (≈ 97.4 µM), respectively.
As to `COc1cc(/C=C/C(=O)NCCc2ccc(O)c(O)c2)ccc1O` [N-TRANS-FERULOYLDOPAMINE], the IC50 in the test with HepG2, in the test with WI-38 VA13 and in the test on WI-38 was more than 20 µg/mL throughout.
For `C=C(C)[C@@H]1CCC(=C)[C@H](O)CCC(=C)[C@@H](O)C1` [SINUGIBBERODIOL], the Activity is given as 100% in the test with MDR [6]; 137% with MDR [3]; 113% in the test with MDR [4]; 116% with MDR [7]; 120% with MDR [8]; 160% in the test on MDR [5].
Turning to `CC(C)CNC(=O)/C=C/CCCCc1ccc2c(c1)OCO2` [PIPERCALLOSIDINE], the half-maximal inhibitory concentration (IC50) in the test on HepG2, with WI-38 VA13 and with WI-38 was more than 20 µg/mL throughout.
As for `COc1cccc2c1C(=O)c1c(O)c3c(c(O)c1C2=O)C[C@@](O)(C(=O)CO)C[C@@H]3O[C@H]1C[C@H](N)[C@H](O)[C@H](C)O1` [DOXORUBICIN], the IC50 in the test with HepG2 amounted to 0.41 µg/mL (≈ 0.754 µM); in the test with WI-38 VA13, 0.39 µg/mL (≈ 0.718 µM).
Turning to `O=C(CCCCCCCCCCCCc1ccccc1)C1=C(O)CCC(O)C1=O` (stereo not given) [OLEIFERINONE], the IC50 with A549 [1] worked out at 22.9 µg/mL (≈ 57.2 µM); in the test with HepG2 it was 9.2 µg/mL (≈ 23 µM); in the test on WI-38 VA13, 5.8 µg/mL (≈ 14.5 µM); in the test with A549 [2] it was 36.8 µg/mL (≈ 91.9 µM); with WI-38, 9.6 µg/mL (≈ 24 µM).
Turning to `COc1cc(/C=C/C(=O)NCCc2ccc(O)cc2)cc(OC)c1O` [TRANS-N-SINAPOYLTYRAMINE], the IC50 with HepG2, in the test with WI-38 VA13 and in the test on WI-38 was more than 20 µg/mL throughout.

Source of the values: ChEMBL document CHEMBL1143721, “Bioactive polyketides from Peperomia duclouxii” (J Nat Prod, 2007).
